Laboratory results reported in ChEMBL document CHEMBL1828561, “Identification of a potent and selective free fatty acid receptor 1 (FFA1/GPR40) agonist with favorable physicochemical and in vitro ADME properties” (J Med Chem, 2011).
≈ marks a conversion by molar mass, not a printed value. Calls of active or inactive are those of the source. The calls are words filed in the database; no cut-off is given here.

Legend:
1321-N1 [1] = assay: Selectivity for human FFA1 receptor expressed in human 1321N1 cells over H2 receptor; type: cell-based
[2] = biological target: Free fatty acid receptor 1 (Homo sapiens, UniProt O14842); assay: Agonist activity at human FFA1 receptor expressed in human HEK293 assessed as movement of cellular constitiuent by DMR assay; type: functional, cell-based
Procedure, shortened: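 FFA1-HEK cells (doxycycline-inducible FLAG-hFFA1, HEK293), 15 000/well on fibronectin-coated 384-well Epic plates, 20–24 h culture. Washed in HBSS/20 mM HEPES, equilibrated 1 h at 28 °C, baseline read, compound added.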

1321-N1 [3] = assay: Selectivity for human FFA1 receptor expressed in human 1321N1 cells over ETA receptor; type: cell-based
1321-N1 [4] = assay: Selectivity for human FFA1 receptor expressed in human 1321N1 cells over SKCa channel; type: cell-based
1321-N1 [5] = assay: Selectivity for human FFA1 receptor expressed in human 1321N1 cells over MT1 receptor; type: cell-based
1321-N1 [6] = assay: Selectivity for human FFA1 receptor expressed in human 1321N1 cells over GABA receptor; type: cell-based
1321-N1 [7] = assay: Selectivity for human FFA1 receptor expressed in human 1321N1 cells over NK3 receptor; type: cell-based
1321-N1 [8] = assay: Selectivity for human FFA1 receptor expressed in human 1321N1 cells over Ca2+ channel; type: cell-based
[9] = Apparent permeability from apical to basolateral side of human Caco2/TC7 cells; type: ADME, cell-based; settings: Caco-2
Procedure, shortened: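 Caco-2 TC7 monolayers, apical to basolateral transport at pH 6.5 apical/7.4 basolateral.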

1321-N1 [10] = assay: Selectivity for human FFA1 receptor expressed in human 1321N1 cells over […]; type: cell-based
[11] = biological target: Free fatty acid receptor 1 (Rattus norvegicus) (UniProt Q8K3T4); assay: Agonist activity at FFA1 receptor in rat INS-1E cells assessed as movement of cellular constitiuent at 0.3 uM by DMR assay in the presence of trans-1-oxo-3-(4-phenoxyphenyl)-2-propyl-1,2,3,4-tetrahydroisoquinoline-4-carboxylic acid; type: functional, cell-based
Procedure, shortened: (§1)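 Label-free DMR on an Epic optical biosensor. Rat INS-1E cells, 30 000/well on fibronectin-coated 384-well sensor plates, cultured 20–24 h to confluence. Washed in HBSS/20 mM HEPES and equilibrated 1 h at 28 °C. Baseline read, compound added, wavelength shift (pm) monitored ≥5000 s. Antagonist line: 0.3 μM agonist with the FFA1 antagonist over a concentration range, pIC50 derived, n = 4.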

CYP2C19 = CYP2C19 (Homo sapiens, UniProt P33261); assay: Inhibition of CYP2C19 at 10 uM; type: ADME
1321-N1 [12] = assay: Selectivity for human FFA1 receptor expressed in human 1321N1 cells over VPAC1 receptor; type: cell-based
1321-N1 [13] = assay: Selectivity for human FFA1 receptor expressed in human 1321N1 cells over CCR1 receptor; type: cell-based
[14] = Apparent permeability across methotrexate treated human HT-29 cells; type: ADME, cell-based
Procedure, shortened: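 HT29-MTX mucus-producing cells, passage 32, grown 23 days (TEER > 750 Ω cm²). Compound at 100 μM (10 mM DMSO stock diluted 1:100 in buffer). […] Non-permeated drug measured for recovery. Monolayer integrity checked by 20 μM carboxyfluorescein after 1 h and TEER.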

1321-N1 [15] = assay: Selectivity for human FFA1 receptor expressed in human 1321N1 cells over M1 receptor; type: cell-based
1321-N1 [16] = assay: Selectivity for human FFA1 receptor expressed in human 1321N1 cells over PPARgamma receptor; type: cell-based
1321-N1 [17] = assay: Selectivity for human FFA1 receptor expressed in human 1321N1 cells over 5HT1B receptor; type: cell-based
1321-N1 [18] = assay: Selectivity for human FFA1 receptor expressed in human 1321N1 cells over Delta2 receptor; type: cell-based
1321-N1 [19] = assay: Selectivity for human FFA1 receptor expressed in human 1321N1 cells over alpha2 receptor; type: cell-based
1321-N1 [20] = assay: Selectivity for human FFA1 receptor expressed in human 1321N1 cells over Mu receptor; type: cell-based
1321-N1 [21] = assay: Selectivity for human FFA1 receptor expressed in human 1321N1 cells over alpha1 receptor; type: cell-based
1321-N1 [22] = assay: Selectivity for human FFA1 receptor expressed in human 1321N1 cells over beta1 receptor; type: cell-based
Liver = assay: Metabolic stability in human liver S9 fraction; type: ADME, subcellular
1321-N1 [23] = assay: Selectivity for human FFA1 receptor expressed in human 1321N1 cells over kappa receptor; type: cell-based
1321-N1 [24] = assay: Selectivity for human FFA1 receptor expressed in human 1321N1 cells over Y1 receptor; type: cell-based
1321-N1 [25] = assay: Selectivity for human FFA1 receptor expressed in human 1321N1 cells over V1a receptor; type: cell-based
1321-N1 [26] = assay: Selectivity for human FFA1 receptor expressed in human 1321N1 cells over TP receptor; type: cell-based
1321-N1 [27] = assay: Selectivity for human FFA1 receptor expressed in human 1321N1 cells over M3 receptor; type: cell-based
1321-N1 [28] = assay: Selectivity for human FFA1 receptor expressed in human 1321N1 cells over MC4 receptor; type: cell-based
1321-N1 [29] = assay: Selectivity for human FFA1 receptor expressed in human 1321N1 cells over Kv channel; type: cell-based
1321-N1 [30] = assay: Selectivity for human FFA1 receptor expressed in human 1321N1 cells over sst receptor; type: cell-based
1321-N1 [31] = assay: Selectivity for human FFA1 receptor expressed in human 1321N1 cells over H1 receptor; type: cell-based
[32] = biological target: Free fatty acid receptor 1 (Rattus norvegicus) (UniProt Q8K3T4); assay: Agonist activity at FFA1 receptor in rat INS-1E cells assessed as movement of cellular constitiuent by DMR assay; type: functional, cell-based; procedure, shortened: as §1
[33] = Aqueous solubility of the compound in PBS at pH 7.4; type: physicochemical
Procedure, shortened: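 Solubility measured in PBS at pH 7.4.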

1321-N1 [34] = assay: Selectivity for human FFA1 receptor expressed in human 1321N1 cells over 5HT2B receptor; type: cell-based
1321-N1 [35] = assay: Selectivity for human FFA1 receptor expressed in human 1321N1 cells over A3 receptor; type: cell-based
1321-N1 [36] = assay: Selectivity for human FFA1 receptor expressed in human 1321N1 cells over norepinephrine transporter; type: cell-based
1321-N1 [37] = assay: Selectivity for human FFA1 receptor expressed in human 1321N1 cells over M2 receptor; type: cell-based
HEK293 [38] = assay: Selectivity for human FFA1 receptor expressed in human 1321N1 cells over human FFA3 receptor expressed in HEK293 cells at 10 uM; type: cell-based
1321-N1 [39] = assay: Selectivity for human FFA1 receptor expressed in human 1321N1 cells over GAL2 receptor; type: cell-based
HEK293 [40] = assay: Selectivity for human FFA1 receptor expressed in human 1321N1 cells over human FFA2 receptor expressed in HEK293 cells at 10 uM; type: cell-based
1321-N1 [41] = assay: Selectivity for human FFA1 receptor expressed in human 1321N1 cells over 5HT6 receptor; type: cell-based
[42] = Chemical stability of the compound in PBS at 37 degC for 12 days; type: physicochemical; settings: read-out: Stability
Procedure, shortened: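 Stability followed in PBS at 37 °C over 12 days.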

1321-N1 [43] = assay: Selectivity for human FFA1 receptor expressed in human 1321N1 cells over NOP receptor; type: cell-based

Free fatty acid receptor 1 (Rattus norvegicus), sequence (Q8K3T4 whole entry): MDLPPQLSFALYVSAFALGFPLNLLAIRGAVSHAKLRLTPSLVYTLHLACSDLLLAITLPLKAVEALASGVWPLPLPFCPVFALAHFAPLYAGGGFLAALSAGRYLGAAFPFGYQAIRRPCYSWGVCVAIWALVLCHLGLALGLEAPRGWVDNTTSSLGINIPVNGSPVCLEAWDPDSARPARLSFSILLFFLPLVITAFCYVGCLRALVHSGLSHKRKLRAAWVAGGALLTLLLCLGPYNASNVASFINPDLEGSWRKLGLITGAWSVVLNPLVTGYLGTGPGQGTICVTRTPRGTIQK
CYP2C19, sequence (P33261 whole entry): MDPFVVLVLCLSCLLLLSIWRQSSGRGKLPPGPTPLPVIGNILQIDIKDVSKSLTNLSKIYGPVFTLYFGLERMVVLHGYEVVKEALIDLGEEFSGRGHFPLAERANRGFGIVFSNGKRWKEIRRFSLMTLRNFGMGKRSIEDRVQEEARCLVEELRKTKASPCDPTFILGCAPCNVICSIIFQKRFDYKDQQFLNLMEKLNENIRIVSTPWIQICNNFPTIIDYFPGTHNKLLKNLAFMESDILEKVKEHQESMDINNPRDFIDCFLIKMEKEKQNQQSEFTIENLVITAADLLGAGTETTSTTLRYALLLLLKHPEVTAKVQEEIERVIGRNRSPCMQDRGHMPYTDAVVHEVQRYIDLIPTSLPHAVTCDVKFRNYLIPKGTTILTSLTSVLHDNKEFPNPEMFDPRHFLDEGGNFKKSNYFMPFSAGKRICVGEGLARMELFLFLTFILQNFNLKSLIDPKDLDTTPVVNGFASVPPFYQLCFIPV
Free fatty acid receptor 1, sequence (O14842 whole entry): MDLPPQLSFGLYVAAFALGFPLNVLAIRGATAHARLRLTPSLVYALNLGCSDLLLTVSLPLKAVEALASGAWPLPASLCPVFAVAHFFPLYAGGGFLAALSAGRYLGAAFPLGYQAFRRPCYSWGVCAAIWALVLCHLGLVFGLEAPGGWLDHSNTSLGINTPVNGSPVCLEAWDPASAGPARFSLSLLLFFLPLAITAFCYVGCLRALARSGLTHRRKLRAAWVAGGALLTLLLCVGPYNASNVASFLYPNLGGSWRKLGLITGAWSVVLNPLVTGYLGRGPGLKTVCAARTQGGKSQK

**Q.** Which Selectivity ratio (1321-N1 [1]) does the source give for `O=C(O)CCc1ccc(C#Cc2cc(Cl)nc(Cl)c2)cc1` here?
**A.** > 100

**Q.** What about the Activity [2] of the same molecule?
**A.** Active

**Q.** What about the Selectivity ratio (1321-N1 [3]) of the same molecule?
**A.** > 100

**Q.** What about the Selectivity ratio (1321-N1 [4]) of the same molecule?
**A.** > 100

**Q.** What about the Selectivity ratio (1321-N1 [5]) of the same molecule?
**A.** > 100

**Q.** And the Selectivity ratio (1321-N1 [6])?
**A.** > 100

**Q.** What about the Selectivity ratio (1321-N1 [7]) of the same molecule?
**A.** > 100

**Q.** And the Selectivity ratio (1321-N1 [8])?
**A.** > 100

**Q.** What about the Papp A→B [9] of the same molecule?
**A.** 112 ×10⁻⁶ cm/s

**Q.** What about the Selectivity ratio (1321-N1 [10]) of the same molecule?
**A.** > 100

**Q.** What about the Activity [11] of the same molecule?
**A.** inactive

**Q.** And the inhibition at 10 µM (CYP2C19)?
**A.** -7%

**Q.** What about the Selectivity ratio (1321-N1 [12]) of the same molecule?
**A.** > 100

**Q.** And the Selectivity ratio (1321-N1 [13])?
**A.** > 100

**Q.** And the Papp [14]?
**A.** 16.4 ×10⁻⁶ cm/s

**Q.** What about the Selectivity ratio (1321-N1 [15]) of the same molecule?
**A.** > 100

**Q.** What about the Selectivity ratio (1321-N1 [16]) of the same molecule?
**A.** > 100

**Q.** What about the Selectivity ratio (1321-N1 [17]) of the same molecule?
**A.** > 100

**Q.** What about the Selectivity ratio (1321-N1 [18]) of the same molecule?
**A.** > 100

**Q.** And the Selectivity ratio (1321-N1 [19])?
**A.** > 100

**Q.** What about the Selectivity ratio (1321-N1 [20]) of the same molecule?
**A.** > 100

**Q.** What about the Selectivity ratio (1321-N1 [21]) of the same molecule?
**A.** > 100

**Q.** What about the Selectivity ratio (1321-N1 [22]) of the same molecule?
**A.** > 100

**Q.** And the Stability (Liver)?
**A.** 97%

**Q.** And the Selectivity ratio (1321-N1 [23])?
**A.** > 100

**Q.** What about the Selectivity ratio (1321-N1 [24]) of the same molecule?
**A.** > 100

**Q.** And the Selectivity ratio (1321-N1 [25])?
**A.** > 100

**Q.** What about the Selectivity ratio (1321-N1 [26]) of the same molecule?
**A.** > 100

**Q.** What about the Selectivity ratio (1321-N1 [27]) of the same molecule?
**A.** > 100

**Q.** And the Selectivity ratio (1321-N1 [28])?
**A.** > 100

**Q.** What about the Selectivity ratio (1321-N1 [29]) of the same molecule?
**A.** > 100

**Q.** And the Selectivity ratio (1321-N1 [30])?
**A.** > 100

**Q.** And the Selectivity ratio (1321-N1 [31])?
**A.** > 100

**Q.** What about the Activity [32] of the same molecule?
**A.** Active

**Q.** And the solubility [33]?
**A.** 199 µM (≈ 63.7 µg/mL)

**Q.** And the Selectivity ratio (1321-N1 [34])?
**A.** > 100

**Q.** And the Selectivity ratio (1321-N1 [35])?
**A.** > 100

**Q.** And the Selectivity ratio (1321-N1 [36])?
**A.** > 100

**Q.** And the Selectivity ratio (1321-N1 [37])?
**A.** > 100

**Q.** And the Selectivity ratio (HEK293 [38])?
**A.** > 100

**Q.** And the Selectivity ratio (1321-N1 [39])?
**A.** > 100

**Q.** And the Selectivity ratio (HEK293 [40])?
**A.** > 100

**Q.** What about the Selectivity ratio (1321-N1 [41]) of the same molecule?
**A.** > 100

**Q.** And the remaining at 288 h [42]?
**A.** 99.9%

**Q.** And the Selectivity ratio (1321-N1 [43])?
**A.** > 100
